Assay results reported in ChEMBL document CHEMBL1141534, “Synthesis of all stereoisomers of 3-hydroxypipecolic acid and 3-hydroxy-4,5-dehydropipecolic acid and their evaluation as glycosidase inhibitors” (Bioorg Med Chem Lett, 2008).

Assays:
[1] = tested on: alpha-N-acetylgalactosaminidase (Gallus gallus); test: Inhibition of chick liver alpha-N-acetylgalactosaminidase; parameters: concentration or dose not given beside the values; conditions: concentration not given here
Escherichia coli = test: Inhibition of Escherichia coli beta-glucuronidase; parameters: concentration or dose not given beside the values; conditions: concentration not given here
Outline: (§1)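 Enzyme activity was measured with the matching p-nitrophenyl glycoside as substrate at 10 mM, at each enzyme's optimum pH, with a suitable amount of enzyme per reaction. For line 4, the α-N-acetylgalactosaminidase came from chicken liver.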

[2] = target: T1, Beta-glucuronidase (Bos taurus) (UniProt A3KMY8); test: Inhibition of bovine liver beta-glucuronidase; parameters: concentration or dose not given beside the values; conditions: concentration not given here
T1 sequence (whole entry): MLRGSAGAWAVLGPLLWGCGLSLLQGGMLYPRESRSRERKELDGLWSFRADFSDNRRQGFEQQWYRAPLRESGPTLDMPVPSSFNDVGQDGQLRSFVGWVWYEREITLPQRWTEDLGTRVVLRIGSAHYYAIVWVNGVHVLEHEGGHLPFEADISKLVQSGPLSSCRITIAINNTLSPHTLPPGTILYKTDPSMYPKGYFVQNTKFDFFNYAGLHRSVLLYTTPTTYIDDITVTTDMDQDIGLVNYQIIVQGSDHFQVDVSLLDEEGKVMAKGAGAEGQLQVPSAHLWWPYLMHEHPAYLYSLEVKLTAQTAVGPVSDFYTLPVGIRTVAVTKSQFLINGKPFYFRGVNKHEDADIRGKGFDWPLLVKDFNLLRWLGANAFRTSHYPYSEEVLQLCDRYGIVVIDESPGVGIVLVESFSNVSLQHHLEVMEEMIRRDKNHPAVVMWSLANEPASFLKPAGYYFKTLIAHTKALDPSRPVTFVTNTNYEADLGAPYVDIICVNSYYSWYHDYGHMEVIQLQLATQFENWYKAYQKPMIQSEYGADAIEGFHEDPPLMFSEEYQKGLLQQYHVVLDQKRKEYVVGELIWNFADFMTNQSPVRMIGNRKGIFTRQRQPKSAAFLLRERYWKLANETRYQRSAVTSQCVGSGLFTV
Outline: as §1

Bos taurus = species on record: Bos taurus; test: (§2) Inhibition of bovine kidney beta-N-acetylglucosaminidase; parameters: concentration or dose not given beside the values; conditions: concentration not given here
Outline: as §1

[3] = as §2; parameters: species or system Bos taurus
Outline: as §1

## O=C(O)[C@H]1NCC=C[C@H]1O
[1]
  inhibition: 0.2%
Escherichia coli
  inhibition: 3.3%
[2]
  inhibition: 8.6%
Bos taurus
  inhibition: 7.3%

## O=C(O)[C@@H]1NCC=C[C@@H]1O
[1]
  inhibition: 1.3%
Escherichia coli
  inhibition: 0.9%
[2]
  inhibition: 10%
Bos taurus
  inhibition: 0.8%

## O=C(O)[C@H]1NCCC[C@H]1O
[1]
  inhibition: 2.5%
Escherichia coli
  inhibition: 24%
[2]
  inhibition: 0.18%
Bos taurus
  inhibition: 20%

## O=C(O)[C@@H]1NCCC[C@@H]1O
[1]
  inhibition: 3.2%
Escherichia coli
  inhibition: 23%
[2]
  inhibition: 15%
Bos taurus
  inhibition: 47%

## O=C(O)[C@@H]1NCCC[C@H]1O
[1]
  inhibition: 1.3%
Escherichia coli
  inhibition: 20%
[2]
  inhibition: 0.62%
Bos taurus
  inhibition: 32%

## O=C(O)[C@@H]1NCC=C[C@H]1O
[1]
  inhibition: 3.2%
Escherichia coli
  inhibition: 0.9%
[2]
  inhibition: 0.2%
Bos taurus
  inhibition: 15%

## O=C(O)[C@H]1NCCC[C@@H]1O
[1]
  inhibition: 5.2%
Escherichia coli
  inhibition: 31%
[2]
  inhibition: 0.89%
Bos taurus
  inhibition: 38%

## O=C(O)[C@H]1NCC=C[C@@H]1O
[1]
  inhibition: 25%
Escherichia coli
  inhibition: 2%
[2]
  inhibition: 19%
[3]
  IC50: 720 µM
Bos taurus
  inhibition: 58%
